According to ChEMBL document CHEMBL1821638, “Targeting the human malaria parasite Plasmodium falciparum: in vitro identification of a new antiplasmodial hit in 4-phenoxy-2-trichloromethylquinazoline series” (Eur J Med Chem, 2011):
Active and inactive are the calls of the source. The calls are words filed in the database; no cut-off is given here.

Tests used:
[1] = tested on: Plasmodium falciparum; test: Antiplasmodial activity against chloroquine, pyrimethamine and proguanil-resistant Plasmodium falciparum W2 infected in human A positive erythrocytes after 72 hrs by SYBR Green I assay; assay type: functional, organism-based; details: W2, 72 h
[2] = Cytotoxicity against human HepG2 cells after 72 hrs by MTT assay; assay type: cell-based
In short: (§1)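 HepG2 or HFF cells seeded in RPMI with 10% foetal bovine serum, L-glutamine and penicillin/streptomycin, 37 °C, 6% CO₂; after 24 h, medium with various compound concentrations added for 72 h. Wells checked microscopically for precipitate. MTT in serum-free medium 2 h at 37 °C, formazan dissolved in DMSO, absorbance at 570 nm (630 nm reference). Viability as percent of untreated control; doxorubicin reference.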

[3] = Selectivity index, ratio of CC50 for human HepG2 cells to IC50 for chloroquine, pyrimethamine and proguanil-resistant Plasmodium falciparum W2; assay type: functional
[4] = tested on: HepG2; test: Cytotoxicity against human HepG2 cells at > 125 uM after 72 hrs by MTT assay; assay type: cell-based; details: hepg2, 72 h; in short: as §1
[5] = tested on: Salmonella typhimurium; test: Mutagenic activity in Salmonella Typhimurium TA100 assessed as number of spontaneous and drug-induced revertants at 25 to 125 nM after 48 hrs by Ames test; assay type: toxicity, organism-based; details: salmonella enterica subsp. enterica serovar typhimurium, 0.125 µM
In short: (§2)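 Salmonella tester strains grown overnight in nutrient broth. Compound in DMSO added to 0.1 mL culture and preincubated 1 h at 37 °C with shaking, in duplicate. Mixed with 2 mL molten top agar and plated on Vogel-Bonner minimal agar. After 48 h at 37 °C, spontaneous and induced revertants per plate counted for each dose by laser colony counter, against negative controls.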

[6] = tested on: Salmonella typhimurium; test: Mutagenic activity in Salmonella Typhimurium TA102 assessed as number of spontaneous and drug-induced revertants at 25 to 125 nM after 48 hrs by Ames test; assay type: toxicity, organism-based; details: salmonella enterica subsp. enterica serovar typhimurium, 0.125 µM; in short: as §2
[7] = Cytotoxicity against human HFF cells after 72 hrs by MTT assay; assay type: cell-based; in short: as §1
[8] = tested on: Salmonella typhimurium; test: Mutagenic activity in Salmonella Typhimurium TA97a assessed as number of spontaneous and drug-induced revertants at 25 to 125 nM after 48 hrs by Ames test; assay type: toxicity, organism-based; details: salmonella enterica subsp. enterica serovar typhimurium, 0.125 µM; in short: as §2
[9] = tested on: Salmonella typhimurium; test: Mutagenic activity in Salmonella Typhimurium TA98 assessed as number of spontaneous and drug-induced revertants at 25 to 125 nM after 48 hrs by Ames test; assay type: toxicity, organism-based; details: salmonella enterica subsp. enterica serovar typhimurium, 0.125 µM; in short: as §2
[10] = Solubility of the compound; assay type: physicochemical
[11] = tested on: Toxoplasma gondii; test: Antiparasitic activity against Toxoplasma gondii PRU tachyzoites harboring beta-Gal gene infected in human HFF cells after 72 hrs by microtiter plate based assay; assay type: functional, cell-based
In short: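 T. gondii PRU-b-Gal tachyzoites kept by serial passage in confluent human foreskin fibroblast (HFF) monolayers. Compounds in DMSO (final <0.5% v/v) added at various concentrations in triplicate. Controls: DMSO-treated, pyrimethamine, and uninfected drug-free monolayers. Incubated 72 h at 37 °C, 6% CO2. Read by colorimetric microtiter assay.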

[12] = tested on: Plasmodium falciparum; test: Antiplasmodial activity against chloroquine, pyrimethamine and proguanil-resistant Plasmodium falciparum W2 infected in human A positive erythrocytes at > 50 uM after 72 hrs by SYBR Green I assay; assay type: functional, organism-based
In short: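 W2 strain kept in continuous culture in A+ human erythrocytes at 2.5% hematocrit. Medium was RPMI 1640 with 25 mM HEPES, 25 mM NaHCO3 and 10% A+ human serum, at 37 °C under 5% O2/5% CO2/90% N2, parasitaemia 1–6%. Drug exposure 72 h. Lysis buffer with SYBR Green I, saponin and Triton X-100, 15 min at 37 °C. Fluorescence read at ex 497/em 520 nm. IC50 by non-linear regression, mean of three independent experiments.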

Fc1cccc(Oc2nc(C(Cl)(Cl)Cl)nc3ccccc23)c1
IC50 [1]: 2.3 µM
CC50 at 72 h [2]: 41.7 µM
Ratio CC50/IC50 [3]: 18.1

FC(F)(F)c1ccccc1Oc1nc(C(Cl)(Cl)Cl)nc2ccccc12
IC50 [1]: 3.3 µM
CC50 at 72 h [2]: 34.9 µM
Ratio CC50/IC50 [3]: 10.6

Clc1nc(C(Cl)(Cl)Cl)nc2ccccc12
Activity [4]: Non-toxic
Ratio CC50/IC50 [3]: >2.3

COc1cccc2c1C(=O)c1c(O)c3c(c(O)c1C2=O)C[C@@](O)(C(=O)CO)C[C@@H]3O[C@H]1C[C@H](N)[C@H](O)[C@H](C)O1 [DOXORUBICIN]
Activity [5]: Toxic
Activity [6]: Toxic
CC50 at 72 h [2]: 0.2 µM
CC50 at 72 h [7]: 0.03 µM
Activity [8]: Toxic
Activity [9]: Toxic

Cc1cccc(Oc2nc(C(Cl)(Cl)Cl)nc3ccccc23)c1
IC50 [1]: 2.9 µM
CC50 at 72 h [2]: 7.6 µM
Ratio CC50/IC50 [3]: 2.6

O=[N+]([O-])c1cccc(Oc2nc(C(Cl)(Cl)Cl)nc3ccccc23)c1
IC50 [1]: 3 µM
CC50 at 72 h [2]: 36.3 µM
Ratio CC50/IC50 [3]: 12.1

Clc1ccccc1Oc1nc(C(Cl)(Cl)Cl)nc2ccccc12
IC50 [1]: 4.4 µM
CC50 at 72 h [2]: 33.6 µM
Ratio CC50/IC50 [3]: 7.6

O=[N+]([O-])c1ccccc1Oc1nc(C(Cl)(Cl)Cl)nc2ccccc12
solubility [10]: Insoluble
IC50 [1]: 4.9 µM
CC50 at 72 h [2]: > 8 µM
Ratio CC50/IC50 [3]: >1.6

Clc1cccc(Oc2nc(C(Cl)(Cl)Cl)nc3ccccc23)c1
IC50 [1]: 2.4 µM
CC50 at 72 h [2]: 26.1 µM
Ratio CC50/IC50 [3]: 10.9

ClC(Cl)(Cl)c1nc(Oc2cccc3ccccc23)c2ccccc2n1
IC50 [1]: 3.9 µM
CC50 at 72 h [2]: 2.4 µM
Ratio CC50/IC50 [3]: 0.6

COc1cccc(Oc2nc(C(Cl)(Cl)Cl)nc3ccccc23)c1
IC50 [1]: 1.9 µM
CC50 at 72 h [2]: 0.6 µM
Ratio CC50/IC50 [3]: 0.3

ClC(Cl)(Cl)c1nc(Oc2ccc3ccccc3c2)c2ccccc2n1
IC50 [1]: 2.3 µM
CC50 at 72 h [2]: 3.6 µM
Ratio CC50/IC50 [3]: 1.6

Fc1ccccc1Oc1nc(C(Cl)(Cl)Cl)nc2ccccc12
IC50 [1]: 5 µM
CC50 at 72 h [2]: 38.3 µM
Ratio CC50/IC50 [3]: 7.7

CCc1nc(N)nc(N)c1-c1ccc(Cl)cc1 [PYRIMETHAMINE]
CC50 at 72 h [2]: 7.1 µM
IC50 [11]: 1.1 µM
CC50 at 72 h [7]: > 50 µM

FC(F)(F)c1cccc(Oc2nc(C(Cl)(Cl)Cl)nc3ccccc23)c1
IC50 [1]: 2.3 µM
CC50 at 72 h [2]: 25.1 µM
Ratio CC50/IC50 [3]: 10.9

C[C@H]1c2cccc(O)c2C(=O)C2=C(O)[C@]3(O)C(=O)C(C(N)=O)=C(O)[C@@H](N(C)C)[C@@H]3[C@@H](O)[C@@H]21.O [DOXYCYCLINE]
IC50 [1]: 4.8 µM
CC50 at 72 h [2]: 20 µM
Ratio CC50/IC50 [3]: 4.2

O=[N+]([O-])c1ccc(Oc2nc(C(Cl)(Cl)Cl)nc3ccccc23)cc1
solubility [10]: Insoluble
IC50 [1]: 3.5 µM
CC50 at 72 h [2]: > 16 µM
Ratio CC50/IC50 [3]: >4.6

Fc1ccc(Oc2nc(C(Cl)(Cl)Cl)nc3ccccc23)cc1
IC50 [1]: 2.4 µM
CC50 at 72 h [2]: 29.5 µM
Ratio CC50/IC50 [3]: 12.3

Cc1ccccc1Oc1nc(C(Cl)(Cl)Cl)nc2ccccc12
IC50 [1]: 5.5 µM
CC50 at 72 h [2]: 25.1 µM
Ratio CC50/IC50 [3]: 4.6

Cc1ccc(Oc2nc(C(Cl)(Cl)Cl)nc3ccccc23)cc1
IC50 [1]: 3.2 µM
CC50 at 72 h [2]: 42.8 µM
Ratio CC50/IC50 [3]: 13.4

FC(F)(F)c1nc(Oc2ccc(Cl)cc2)c2ccccc2n1
IC50 [1]: 68 µM
CC50 at 72 h [2]: 72 µM
Ratio CC50/IC50 [3]: 1.1

Cc1nc(Oc2ccc(Cl)cc2)c2ccccc2n1
IC50 [1]: 28 µM
CC50 at 72 h [2]: 26 µM
Ratio CC50/IC50 [3]: 0.9

COc1ccc(Oc2nc(C(Cl)(Cl)Cl)nc3ccccc23)cc1
IC50 [1]: 2.9 µM
CC50 at 72 h [2]: 34.1 µM
Ratio CC50/IC50 [3]: 11.8

FC(F)(F)c1ccc(Oc2nc(C(Cl)(Cl)Cl)nc3ccccc23)cc1
IC50 [1]: 1.8 µM
CC50 at 72 h [2]: 29.6 µM
Ratio CC50/IC50 [3]: 16.4

Oc1nc(C(Cl)(Cl)Cl)nc2ccccc12
Activity [12]: inactive
CC50 at 72 h [2]: 21 µM
Ratio CC50/IC50 [3]: <0.42

Cc1ccc(Oc2nc(C(Cl)(Cl)Cl)nc3ccccc23)cc1C
IC50 [1]: 3.3 µM
CC50 at 72 h [2]: 29 µM
Ratio CC50/IC50 [3]: 8.8

ClC(Cl)(Cl)c1nc(Oc2ccccc2)c2ccccc2n1
IC50 [1]: 3.1 µM
CC50 at 72 h [2]: 50 µM
Ratio CC50/IC50 [3]: 16

COc1ccccc1Oc1nc(C(Cl)(Cl)Cl)nc2ccccc12
IC50 [1]: 6 µM
CC50 at 72 h [2]: 6.7 µM
Ratio CC50/IC50 [3]: 1.1
